In article PMC5035790 (Annals of Oncology, 2016):
Marks after values point to notes of the source that are not given here.

System: patients with advanced solid tumors or non-Hodgkin's lymphoma
Experiment: Phase I dose-escalation study: safety, tolerability, MTD, adverse events
Format: in vivo, human
Procedure, shortened: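 Adults with advanced solid tumours (plus NHL and type 2 diabetic expansion cohorts) received a 1-h IV infusion on days 1, 8 and 15 of 28-day cycles over 0.1–1.2 mg/kg. Accelerated titration escalated the dose by 100% per cohort. MTD was the highest dose given to six patients with ≤1 DLT. Fasting was 8 h pre- and 3 h post-start on cycle 1 day 1. AEs were assessed at planned times each cycle and at follow-up.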

[1] = diabetic expansion, 0.4 mg/kg, n=6
[2] = solid tumors expansion, 0.8 mg/kg, n=25

COc1c(OCCCN2CCOCC2)ccc2c1N=C(NC(=O)c1cnc(N)nc1)N1CCN=C21 [copanlisib, Copanlisib]
Drug-related hyperglycemia, grade 3 (cohort 4, 0.8 mg/kg, n=7): 4 (57) n (%) | Drug-related hypertension, all grades (cohort 4, 0.8 mg/kg, n=7): 1 (14) n (%) | Drug-related hypertension, grade 3 (cohort 4, 0.8 mg/kg, n=7): 0 n (%) | Drug-related nausea, all grades (cohort 4, 0.8 mg/kg, n=7): 1 (14) n (%) | Drug-related nausea, grade 3 (cohort 4, 0.8 mg/kg, n=7): 0 n (%) | Drug-related oral cavity mucositis, all grades (cohort 4, 0.8 mg/kg, n=7): 0 n (%) | Drug-related oral cavity mucositis, grade 3 (cohort 4, 0.8 mg/kg, n=7): 0 n (%) | Drug-related rash/desquamation, all grades (cohort 4, 0.8 mg/kg, n=7): 0 n (%) | Drug-related rash/desquamation, grade 3 (cohort 4, 0.8 mg/kg, n=7): 0 n (%) | Drug-related vomiting, all grades (cohort 4, 0.8 mg/kg, n=7): 1 (14) n (%) | Drug-related vomiting, grade 3 (cohort 4, 0.8 mg/kg, n=7): 0 n (%) | Any drug-related AE (cohort 5, 1.2 mg/kg, n=3): 3 (100) n (%) | Drug-related AEs of grade 3 (cohort 5, 1.2 mg/kg, n=3): 2 (67) n (%) | Drug-related AEs of grade 4 (cohort 5, 1.2 mg/kg, n=3): 1 (33) n (%) | Drug-related diarrhea, all grades (cohort 5, 1.2 mg/kg, n=3): 0 n (%) | Drug-related diarrhea, grade 3 (cohort 5, 1.2 mg/kg, n=3): 0 n (%) | Drug-related fatigue, all grades (cohort 5, 1.2 mg/kg, n=3): 0 n (%) | Drug-related fatigue, grade 3 (cohort 5, 1.2 mg/kg, n=3): 0 n (%) | Drug-related hyperglycemia, all grades (cohort 5, 1.2 mg/kg, n=3): 3 (100) n (%) | Drug-related hyperglycemia, grade 3 (cohort 5, 1.2 mg/kg, n=3): 1 (33) n (%) | Drug-related hypertension, all grades (cohort 5, 1.2 mg/kg, n=3): 0 n (%) | Drug-related hypertension, grade 3 (cohort 5, 1.2 mg/kg, n=3): 0 n (%) | Drug-related nausea, all grades (cohort 5, 1.2 mg/kg, n=3): 1 (33) n (%) | Drug-related nausea, grade 3 (cohort 5, 1.2 mg/kg, n=3): 0 n (%) | Drug-related oral cavity mucositis, all grades (cohort 5, 1.2 mg/kg, n=3): 0 n (%) | Drug-related oral cavity mucositis, grade 3 (cohort 5, 1.2 mg/kg, n=3): 0 n (%) | Drug-related rash/desquamation, all grades (cohort 5, 1.2 mg/kg, n=3): 0 n (%) | Drug-related rash/desquamation, grade 3 (cohort 5, 1.2 mg/kg, n=3): 0 n (%) | Drug-related vomiting, all grades (cohort 5, 1.2 mg/kg, n=3): 1 (33) n (%) | Drug-related vomiting, grade 3 (cohort 5, 1.2 mg/kg, n=3): 0 n (%) | Any drug-related AE [1]: 5 (83) n (%) | Drug-related AEs of grade 3 [1]: 3 (50) n (%) | Drug-related AEs of grade 4 [1]: 0 n (%) | Drug-related diarrhea, all grades [1]: 1 (17) n (%) | Drug-related diarrhea, grade 3 [1]: 0 n (%) | Drug-related fatigue, all grades [1]: 0 n (%) | Drug-related fatigue, grade 3 [1]: 0 n (%) | Drug-related hyperglycemia, all grades [1]: 1 (17) n (%) | Drug-related hyperglycemia, grade 3 [1]: 1 (17) n (%) | Drug-related hypertension, all grades [1]: 2 (33) n (%) | Drug-related hypertension, grade 3 [1]: 2 (33) n (%) | Drug-related nausea, all grades [1]: 2 (33) n (%) | Drug-related nausea, grade 3 [1]: 0 n (%) | Drug-related oral cavity mucositis, all grades [1]: 0 n (%) | Drug-related oral cavity mucositis, grade 3 [1]: 0 n (%) | Drug-related rash/desquamation, all grades [1]: 1 (17) n (%) | Drug-related rash/desquamation, grade 3 [1]: 1 (17) n (%) | Drug-related vomiting, all grades [1]: 0 n (%) | Drug-related vomiting, grade 3 [1]: 0 n (%) | diabetic ketoacidosis (during the study): no patients | patients with elevated aminotransferase grade ≥3 (laboratory finding): five | patients who discontinued because of AEs (n=57): Four | hyperglycemia grade 4, regardless of causality (n=57, text): 2% | serious drug-related AEs (six of 57 patients): 11% | Any drug-related AE [2]: 20 (80) n (%) | Drug-related AEs of grade 3 [2]: 12 (48) n (%) | Drug-related AEs of grade 4 [2]: 0 n (%) | Drug-related diarrhea, all grades [2]: 2 (8) n (%) | Drug-related diarrhea, grade 3 [2]: 0 n (%) | Drug-related fatigue, all grades [2]: 2 (8) n (%) | Drug-related fatigue, grade 3 [2]: 0 n (%) | Drug-related hyperglycemia, all grades [2]: 15 (60) n (%) | Drug-related hyperglycemia, grade 3 [2]: 8 (32) n (%) | Drug-related hypertension, all grades [2]: 5 (20) n (%) | Drug-related hypertension, grade 3 [2]: 2 (8) n (%) | Drug-related nausea, all grades [2]: 7 (28) n (%) | Drug-related nausea, grade 3 [2]: 0 n (%) | Drug-related oral cavity mucositis, all grades [2]: 2 (8) n (%) | Drug-related oral cavity mucositis, grade 3 [2]: 0 n (%) | Drug-related rash/desquamation, all grades [2]: 6 (24) n (%) | Drug-related rash/desquamation, grade 3 [2]: 2 (8) n (%) | Drug-related vomiting, all grades [2]: 3 (12) n (%) | Drug-related vomiting, grade 3 [2]: 0 n (%) | Any drug-related AE (total, n=57): 49 (86) n (%) | Drug-related AEs of grade 3 (total, n=57): 29 (51) n (%) | Drug-related AEs of grade 4 (total, n=57): 2 (4)^b n (%) | Drug-related diarrhea, all grades (total, n=57): 9 (16) n (%) | Drug-related diarrhea, grade 3 (total, n=57): 1 (2) n (%) | Drug-related fatigue, all grades (total, n=57): 6 (11) n (%) | Drug-related fatigue, grade 3 (total, n=57): 0 n (%) | Drug-related hyperglycemia, all grades (total, n=57): 36 (63) n (%) | Drug-related hyperglycemia, grade 3 (total, n=57): 17 (30) n (%) | Drug-related hypertension, all grades (total, n=57): 12 (21) n (%) | Drug-related hypertension, grade 3 (total, n=57): 8 (14) n (%) | Drug-related nausea, all grades (total, n=57): 21 (37) n (%) | Drug-related nausea, grade 3 (total, n=57): 0 n (%) | Drug-related oral cavity mucositis, all grades (total, n=57): 6 (11) n (%) | Drug-related oral cavity mucositis, grade 3 (total, n=57): 0 n (%) | Drug-related rash/desquamation, all grades (total, n=57): 9 (16) n (%) | Drug-related rash/desquamation, grade 3 (total, n=57): 4 (7) n (%) | Drug-related vomiting, all grades (total, n=57): 7 (12) n (%) | Drug-related vomiting, grade 3 (total, n=57): 0 n (%) | patients with drug-related grade 4 AEs (two patients, three events): 4%
